An excerpt weighted towards active compounds, which were near 1.7% of everything screened.
AI-2 QS mod: Vibrio harveyi AI-2 quorum sensing modulation. 300,000 compounds, 0.4% hits. AID 2094. activity change, % at 7.5 µM. Vibrio harveyi JMH597 AI-2 luminescence/OD600 ratio, 9 h; active compounds read low; strain lacks LuxN and CqsS sensors; 0 = neutral-control median; in the data active = activity change below about -75%, passing the limit was not always enough; inconclusive = no clear call, values can overlap the other calls;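 note: luminescence divided by OD600 gain over 9 h not by final OD600 alone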
CAL PDZ FP-1: inhibitors of human CAL PDZ peptide binding | Q9HD26 | purified CAL PDZ, TMR-peptide fluorescence polarization, 1 h | inhibition, % at 20 µM | 330,000 compounds, 0.02% hits;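 active = highest replicate inhibition of at least 40%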;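 note: plate controls were DMSO neutral control wells for no effect and unlabeled competitor peptide control wells for full effect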
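Test system: purified CerCALP PDZ construct; Compound dosing: one concentration, 20 µM compound; Also added: TMR-labelled reporter peptide T*-PRC34 bound in PDZ groove; Read-out: inhibition from polarization loss; Controls: unlabelled peptide and DMSO controls; Signal: FP readout, S and P plane fluorescence; Incubation: 1 h at RT.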
Rce1 inhib: inhibitors of yeast Ras-converting enzyme | Q03530 | yeast membranes, quenched prenylated peptide cleavage fluorescence | calls only | 290,000 compounds, 0.27% hits | AID 2563;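 active = fall in fluorescence gain of 50% or more versus controls, with final raw signal at or below 3038400; inconclusive = same 50% fall but final raw signal above 3038400; inactive = fall in fluorescence gain under 50%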;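 note: plate controls were neutral control wells for no effect and wells lacking membranes for full effect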
Target sequence (Q03530 whole entry, looked up): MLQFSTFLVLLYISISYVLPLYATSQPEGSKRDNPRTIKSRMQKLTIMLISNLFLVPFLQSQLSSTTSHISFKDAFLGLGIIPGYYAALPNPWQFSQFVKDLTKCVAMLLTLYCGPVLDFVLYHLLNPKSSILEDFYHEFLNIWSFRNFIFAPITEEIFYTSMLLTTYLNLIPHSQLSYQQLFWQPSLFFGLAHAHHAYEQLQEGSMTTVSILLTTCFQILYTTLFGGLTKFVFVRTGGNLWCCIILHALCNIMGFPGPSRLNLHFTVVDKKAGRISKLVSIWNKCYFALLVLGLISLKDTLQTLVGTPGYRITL
CAL PDZ FP-2: inhibitors of human CAL PDZ peptide binding; Q9HD26; 300,000 compounds, 0.92% hits; AID 602252; purified CAL PDZ, TMR-peptide fluorescence polarization, 1 h; inhibition, % at 24.9 µM;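 active = mean inhibition of at least 30% with at least half of replicates also reaching 30%; inconclusive = no clear call, values can overlap the other calls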;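 note: 0% = DMSO neutral control and 100% = excess unlabeled competitor peptide PRC23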
ARNT-TACC3 inh: ARNT/TACC3 interaction disruption; AID 623870; AlphaScreen His-ARNT PAS-B/GST-TACC3 binding, luminescence; TACC3 fragment carries E629A point mutation; Q9Y6A5; 390,000 compounds, 0.66% hits; inhibition, % at 9.99 µM;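 active = mean inhibition of replicates at least 50% and at least half of replicates each reaching 50%; inconclusive = half or more replicates reach 50% but mean below 50%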;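 note: 0% = complete ARNT plus TACC3 wells and 100% = ARNT alone without TACC3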
AlphaScreen ctr: interferes with AlphaScreen signal, flagging false ARNT-TACC3 hits. AC50, µM (titrated, usually from 68 µM), inactives show at the top dose activity change, negative = signal decrease. shares compounds with ARNT-TACC3 inh. 1,200 compounds, 50% hits. His-ARNT PASB-GST AlphaScreen artifact counter-screen, luminescence;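 active = every separate test run was called active for a drop in luminescence, with AC50 within twice the top valid dose, actives reach about 71 µM in these data; inconclusive = the separate test runs disagree in their calls; inactive = all runs inactive, including signal change in the wrong direction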
Active calls of the source: *; i = inactive; ? = inconclusive; . = no result shown; + = active, no number; [ ] = remark or other dose.

SMILES | AI-2 QS mod | CAL PDZ FP-1 | Rce1 inhib | CAL PDZ FP-2 | ARNT-TACC3 inh | AlphaScreen ctr
Cc1cccc(/C=N/NC(=O)CN2CCCCCCC2)c1 | -5 | 0 | i | 1 | -6 | .
CCNc1nc(NCC)nc(OCCOC(C)=O)n1 | 18 | 1 | i | -3 | -6 | .
COc1cccc(NC(=O)CN(C)C(=O)CC(C)c2ccccc2)c1 (centres undefined) | 6 | -2 | i | -5 | -2 | .
CC(=O)NC(c1cc(Cl)c2cccnc2c1O)C(C)C (centres undefined) | . | 0 | . | 6 | 58* | 38µM*
O=C(O)C1C2C=CC(C2)C1C(=O)NCCCn1ccnc1 (centres undefined) | -3 | -1 | i | . | 54* | 3%
COc1cccc(/C=N/n2c(-c3n[nH]c4c3CCC4)n[nH]c2=S)c1O | 25 | -2 | i | 3 | 34* | -12%
O=C(Nc1ccc(OCc2ccccc2)cc1)c1ccccc1 | 3 | -2 | i | -1 | -8 | .
COC(=O)C1(NC(=O)CNC(=O)OCc2ccccc2)CCCC1 | . | 0 | . | -2 | + | -1%
CCCNC(=O)c1cccc(S(=O)(=O)N2CC3(C)CC2CC(C)(C)C3)c1 (centres undefined) | 37 | -1 | i | -2 | -19 | .
COc1ccccc1N=c1c2c([N+](=O)[O-])cc([N+](=O)[O-])cc2n(O)n1-c1ccccc1OC | 2 | . | . | . | . | .
Oc1ccc(Cl)cc1CNc1cccc2cccnc12 | 2 | 1 | i | . | 65* | -31%
C[C@@H]1CN([C@H](C)CO)C(=O)c2cccc(NC(=O)Nc3ccc4c(c3)OCO4)c2O[C@@H]1CN(C)S(=O)(=O)c1cccs1 | . | . | . | . | 5 | .
Cc1ccc(C2C(C#N)=C(N)Oc3n[nH]c(-c4cccs4)c32)cc1 (centres undefined) | 5 | -3 | i | 2 | -3 | .
COCCCNC(=O)c1ccccc1Oc1ccccc1 | -4 | -1 | i | 1 | -6 | .
Cc1coc2c(C)c3oc(=O)c(CCC(=O)N[C@@H](C)C(=O)N[C@@H](Cc4ccccc4)C(=O)O)c(C)c3cc12 | 15 | -2 | i | 1 | 74* | -36%
COc1ccc(OC)c2nc3c(C(=O)NCCN(C)C)cccc3nc12 | . | 0 | . | -2 | 20* | -5%
O=C(C[C@H]1C=C[C@@H](NC(=O)C2CC2)[C@@H](CO)O1)Nc1nccs1 | . | . | . | . | 34* | -3%[38 µM]
Cc1ccc(-c2cc(C(=O)NC3CCCC3)no2)cc1 | 13 | -1 | i | . | -7 | .
O=C(Nc1nc(-c2ccccn2)cs1)C12CC3CC(CC(O)(C3)C1)C2 | 37 | -1 | i | -2 | 71* | 62µM*
Cc1cc(Br)ccc1Nc1nc(N)nc(N)c1N=O | . | -1 | . | 0 | -5 | .
CN(CC(=O)NCc1ccccn1)S(=O)(=O)c1ccccc1 | 31 | -2 | i | 0 | 1 | .
CCOC(=O)c1c(C)[nH]c(C)c1C(=O)COC(=O)c1ccc([N+](=O)[O-])s1 | . | 1 | . | -4 | 14 | .
COc1cc(/C=N/Nc2ccc(Cl)c(C(=O)O)c2)ccc1OC(=O)c1ccc(F)cc1 | 20 | -1 | i | -3 | 5 | .
Cc1ccc(C(=O)Nc2cccc(C(=O)N/N=C/c3ccc(O)cc3)c2)cc1 | 21 | -2 | i | . | 31* | -30%
O=C(NNC(=O)C1CCN(S(=O)(=O)c2ccc(Cl)cc2)CC1)c1ccc(Cl)cc1 | 14 | -1 | i | 3 | 5 | .
SMILES | AI-2 QS mod | CAL PDZ FP-1 | Rce1 inhib | CAL PDZ FP-2 | ARNT-TACC3 inh | AlphaScreen ctr
COc1ccc(/C=N/OC(=O)Nc2ccc(Cl)cc2)c(OC)c1 | 18 | -1 | i | 6 | 3 | .
CNC[C@H]1OCCCC[C@@H](C)Oc2ccc(NS(=O)(=O)c3cccs3)cc2C(=O)N([C@H](C)CO)C[C@@H]1C | . | . | . | . | 2 | .
COc1cc2c(cc1OC)C(Cc1ccccc1[N+](=O)[O-])=NCC2 | . | -1 | . | -4 | 39* | -10%
COC(=O)C(CC#Cc1ccc2c(c1)[C@]1(C(=O)N2)[C@H](c2ccc(O)cc2)N2[C@H](c3ccccc3)[C@H](c3ccccc3)OC(=O)[C@H]2[C@@H]1C(=O)N1CCCCCCC1)C(=O)OC | . | . | . | . | 68* | -33%[38 µM]
N[C@@H]1CC[C@@H](CCn2cc(-c3cccc(F)c3)nn2)O[C@H]1CO | . | . | . | . | 5 | .
CCN(C(=O)COc1ccccc1)C1CCCCC1 | 10 | -1 | i | -2 | -8 | .
O=C(Cn1nc2ccccc2n1)N/N=C/c1cc([N+](=O)[O-])ccc1O | -86* | 0 | i | -4 | . | .
CC(C)NC(=O)Nc1ccc2c(c1)C(=O)N([C@H](C)CO)C[C@@H](C)[C@@H](CN(C)C(=O)Nc1ccccc1)OCCCC[C@@H](C)O2 | . | . | . | . | 66* | -3%[38 µM]
O=C(c1ccccc1)N1CCN(S(=O)(=O)c2ccc(Cl)c(C(F)(F)F)c2)CC1 | . | 0 | . | -2 | -2 | .
C[C@H](CO)N1C[C@H](C)[C@@H](CN(C)C(=O)Cc2cccnc2)Oc2ncc(C#CCc3ccccc3)cc2C1=O | . | . | . | . | 19 | .
CCOc1ccc(C2=Nn3c(nnc3-c3ccccn3)SC2)cc1 | 4 | -6 | i | -1 | 63* | -27%
O=S(=O)(N[C@H]1CC[C@H](CCn2cc(-c3ccccn3)nn2)O[C@@H]1CO)c1cccc(F)c1 | . | . | . | . | 78* | 34µM*
Cn1c(-c2ccccc2)cnc1Nc1nc(-c2ccccn2)nnc1-c1ccccc1 | . | . | . | . | . | 2.6µM*
COc1cnc(-c2ccccc2)nc1Oc1ccccc1C | 16 | 0 | i | . | -18 | .
O=C(COC(=O)CCC(=O)c1ccc(F)cc1)Nc1ccc2[nH]c(=O)[nH]c2c1 | 35 | 0 | i | -5 | 25 | .
C[C@H](CO)N1C[C@H](C)[C@@H](CN(C)C(=O)Nc2ccc3c(c2)OCO3)Oc2ccc(NC(=O)CCN3CCOCC3)cc2CC1=O | . | . | . | . | 50* | -14%[42 µM]
Cc1ccc(C)c(-n2c(SCC(N)=O)nnc2-c2ccccn2)c1 | 19 | 0 | i | . | 57* | -26%
c1ccc(-c2cn(C[C@H]3CC[C@@H]([C@@H]4CC[C@H](Cn5cc(-c6ccccn6)nn5)O4)O3)nn2)nc1 | 22 | 1 | i | -1 | 66* | 11µM*
CCC1S/C(=N\S(=O)(=O)c2cccs2)N(C2CCCCC2)C1=O (centres undefined) | 6 | 1 | i | . | -5 | .
COc1cc(Cc2nccc3cc(OC)c(OC)cc23)c(S(=O)(=O)O)cc1OC | 4 | 1 | i | 1 | + | -4%
Cc1[nH]n2c(=O)c3c(nc2c1-c1ccccc1)CCC3 | 15 | -2 | i | . | 59* | -1%
Cc1ccc(S(=O)(=O)N(C)C[C@H]2Oc3ccc(NS(=O)(=O)c4ccccc4)cc3CC(=O)N([C@@H](C)CO)C[C@@H]2C)cc1 | . | . | . | . | -5 | .
O=C1C=C(c2ccoc2)N2CCC[C@H]2C1 | . | -1 | . | 4 | 11 | .
COc1ccc(CN(C)C[C@H]2Oc3ccc(NC(=O)Cn4cnnn4)cc3C(=O)N([C@H](C)CO)C[C@@H]2C)cc1 | . | . | . | . | 24 | .
Cc1c(NC(=O)c2cccnc2C(=O)O)cccc1C(=O)O | -1 | -2 | i | -3 | 34* | 4%
C[C@H]1CN([C@@H](C)CO)C(=O)c2cc(C#Cc3ccccn3)cnc2O[C@@H]1CN(C)Cc1ccccc1 | . | . | . | . | + | -7%[42 µM]
c1ccc(N2CCN(Cc3cnc(N4CCOCC4)s3)CC2)cc1 | 13 | -1 | i | -2 | . | .
COc1ccc(S(=O)(=O)Nc2ccc3c(c2)C(=O)N([C@H](C)CO)C[C@H](C)[C@H](CN(C)C(=O)NC2CCCCC2)OCCCC[C@@H](C)O3)cc1 | . | . | . | . | -9 | .
